From PubChem
A selection: hits, their analogues and other compounds. The true share with any hit is near 9.6%.
Ba/F3 V617F tox = reduce viability of Ba/F3 cells dependent on JAK2V617F; Ba/F3 EpoR-JAK2V617F viability, ATP luminescence; inhibition, % at 5.6 µM; 1.1% of 220,000 active; AID 1446;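 active means inhibition above the campaign mean plus 3 SD over all tested compounds, cut at about 24% in these data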;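 further: cytokine-independent growth of Ba/F3 cells driven by EpoR plus mutant JAK2; 0% = DMSO-treated cells and 100% = JAK inhibitor I control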
MT stabilize HCS = microtubule stabilizers in HeLa cells; HeLa tubulin immunostaining HCS, 24 h; share of cells brighter than vehicle mean+2SD; % tubulin-high responders, % at 10 µM; 0.83% of 200,000 active;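 active means plate Z-score above 3 for both tubulin-high and condensed-nucleus cell shares, with cell loss under 80%, at 10 µM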;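 further: anti alpha tubulin signal scored within the nucleus-defined area of each cell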
L major viab = inhibitors of Leishmania major promastigote growth. Leishmania major promastigotes, resazurin fluorescence viability. inhibition, % at 10 µM. 9% of 200,000 active. AID 1063; in the data active means inhibition above about 50%;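 further: promastigotes grown with compound for 44 hours at 28 °C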
b-catenin transl = alters nuclear translocation of beta-catenin in HeLa cells | immunofluorescence imaging | nuclear translocation activity, % at 5 µM | 0.3% of 190,000 active;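 active means nuclear translocation activity above 50% at 5 µM, with a well cell count of 50 or more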;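 further: per-cell ratio of nuclear to cytoplasmic median beta-catenin stain intensity; plate controls were DMSO negative control for no effect and GSK-3 inhibitor IX positive control for full effect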
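Signal – beta-catenin immunofluorescence imaging with DAPI · Test system – human HeLa cell line · Dosing – 5 µM primary single dose, 0.1% DMSO, 0.02–20 µM confirmation series · Measure – % activation, nuclear-to-cytoplasmic median beta-catenin signal ratio per cell · Incubation – 24 h compound exposure at 37°C, 5% CO2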
APP 5UTR inh = APP translation inhibition | SH-SY5Y APP 5'UTR-luciferase reporter, luminescence | inhibition, % at 2 µM | 0.82% of 190,000 active | AID 1285;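 active means inhibition above a set limit, derived from the sample mean plus 3 SD, cut at about 45% in these data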
BaF3 parental = counter-screen for JAK2V617F inhibitors: parental Ba/F3 viability inhibitors; CellTiter-Glo ATP luminescence; inhibition, % at 5.6 µM; 1.1% of 220,000 active; AID 1486;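 active means inhibition above a per-campaign cutoff, the mean inhibition of all tested compounds plus 3 SD, cut at about 27% in these data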;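 further: 0% = DMSO wells and 100% = JAK Inhibitor I control wells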
Lmaj promast 1uM = L. major promastigote growth inhibition, 1 uM repeat; resazurin fluorescence, 48 h; shares compounds with L major viab; 13% of 1,100 active; inhibition, % at 1 µM;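 active means inhibition above about 50% in both repeat tests, limit read from the data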
Numbers without * were called inactive; ? = inconclusive; / = no result shown.

SMILES	Ba/F3 V617F tox	MT stabilize HCS	L major viab	b-catenin transl	APP 5UTR inh	BaF3 parental	Lmaj promast 1uM
CNCCCC1c2ccccc2C=Cc2ccccc21	11	4	56*	-2	4	0	-9
Cc1ccc(N/N=C/c2c(O)cc(C)oc2=O)cc1	-1	0	87*	2	-11	4	-12
O=C(c1sc2ccccc2c1Cl)N(Cc1ccccc1Cl)C1CCS(=O)(=O)C1 (configuration not stated)	-2	4	100*	0	-4	1	-2
CCOc1ccc(Oc2ccc(C(F)(F)F)cc2N)cc1	-1	3	51*	1	-31	0	-10
CN(c1ccccc1)c1ccc(/C=C(\C#N)c2nnc3n2CCCCC3)cc1[N+](=O)[O-]	-2	3	56*	5	-12	7	14
COc1ccc(C(=O)C(CN2CCOCC2)c2ccccc2)cc1F (configuration not stated)	93*	4	100*	2	62*	49*	86*
CCO/C(=C/c1sc2ccc(OC)cc2[n+]1CCCS(=O)(=O)[O-])CC	-2	1	-6	-3	0	3	/
Cc1ccc(-c2csc(=S)n2CC(=O)OCC(=O)NC(C)C(C)C)cc1 (configuration not stated)	-6	3	64*	-4	1	3	-19
CCN(CC)CCOC(=O)c1cccc(OC)c1	-4	4	-5	/	-16	-1	/
Cc1ccc(C(=O)/C=C/c2ccccc2[N+](=O)[O-])cc1	1	2	42	0	-35	5	/
COc1ccc(CC(=O)Nc2nc3ccccc3s2)cc1S(=O)(=O)N1CCOCC1	4	1	3	-2	-15	5	/
C/C(N)=C(/C#N)C(=O)CSc1nnc(Nc2ccccc2)s1	7	1	54*	1	-34	7	-15
O=C(NCCCN1CCCC1=O)c1cc2c(s1)CCCCC2	-6	/	/	0	/	-7	/
O=C(COC(=O)c1ccc[nH]c1=O)NC1CCCCC1	1	/	/	-1	/	0	/
CC(C)NC(=O)C1CCN(C2CCN(CC3CC=CCC3)CC2)CC1 (configuration not stated)	2	1	9	0	6	11	/
Cc1ccc(S(=O)(=O)c2ccc(Oc3cccc(C)c3)cc2)cc1	1	2	74*	2	11	6	85*
CCOc1ccc(C2=Nc3ccccc3C(c3ccc(N4CCOCC4)cc3)=NN2)cc1	-5	35*	63*	/	-63	-1	-2
Cc1ccc(C2=CSC3=NNC4(CCCCC4)NN23)cc1	-5	3	55*	-4	-6	0	-12
CCCCNc1cc(NC(C)=O)cc2cc(OC)c(OC)cc12	-1	5	100*	1	-4	3	-19
Cc1nn(Cc2n[nH]c(=S)n2Cc2ccccc2)c(C)c1Cl	-4	4	90*	1	-29	-4	-11
CC(NCCN(C)C)C(=O)C12CC3CC(CC(C3)C1)C2 (configuration not stated)	1	/	/	0	/	-1	/
CCN1CCCC(NC(=O)c2cc([N+](=O)[O-])ccc2OC)C1 (configuration not stated)	0	2	47	1	-4	3	/
CCN1C(=O)NC2=C(C(=O)c3ccccc32)C1c1ccccc1F (configuration not stated)	-3	2	100*	-2	/	1	29
NCCCCCc1nnc(SCc2cccc(Cl)c2)o1	-3	6	98*	-2	9	1	-6
COc1ccc(-c2nnc3n2N=C(c2ccccc2)CS3)cc1OC	/	/	/	-2	/	/	/
SMILES	Ba/F3 V617F tox	MT stabilize HCS	L major viab	b-catenin transl	APP 5UTR inh	BaF3 parental	Lmaj promast 1uM
COc1ccccc1OCCC(=O)Nc1cccc(S(=O)(=O)N2CCCCC2)c1	-1	3	5	-2	-10	3	/
O=C(c1ccccc1)c1c2c(cc3sc4ccccc4[n+]13)-c1cccc3cccc-2c13	86*	4	100*	24	-36	68*	100*
COC(=O)C(=C/C(C)=C/c1cccs1)C(=O)OC	-2	4	62*	5	-44	1	21
CCN(CC)c1ccc(C(=O)OCC(=O)N(C(C)C)C(C)C)cc1	-1	11	2	3	-18	2	/
Cc1ccc(N/C(N)=N/c2nc(C)cc(C)n2)cc1	-1	2	17	3	4	4	/
COc1ccc(N2C3=[N+](CC2(C)O)c2ccccc2CC3)cc1 (configuration not stated)	-1	3	90*	-1	-5	2	39
Cc1ccc(S(=O)(=O)Cn2nnnc2CN(Cc2ccco2)CC2CCCO2)cc1 (configuration not stated)	-3	4	53*	0	-23	2	-6
O=c1cccccc1NCc1ccccc1	-3	2	-6	-3	16	2	/
CN1CCC(C2(O)c3ccccc3CSc3sccc32)CC1 (configuration not stated)	-3	3	67*	3	8	3	-7
CCN1CCN(C(c2cccs2)C(C)NS(=O)(=O)c2ccccc2)CC1 (configuration not stated)	1	3	-12	0	3	8	/
Cn1c(=O)cc(SCC(=O)NCCN2CCN(c3ccccc3F)CC2)c2cc(Cl)ccc21	-2	2	29	/	11	3	/
Cc1cc2nc3c(nc2cc1C)C1(C(=O)N(C)C)CCC3(C)C1(C)C (configuration not stated)	3	1	94*	-4	-5	4	-11
Nc1ccc2nc(SCc3ccc([N+](=O)[O-])cc3)sc2c1	1	2	69*	3	25	7	11
CN1CCc2c(n(CC(O)CN3CCN(CCO)CC3)c3ccccc23)C1=O (configuration not stated)	3	3	-8	/	7	5	/
CC(C)S(=O)(=O)N1CCCC(C(=O)c2cccc(Cl)c2)C1 (configuration not stated)	4	3	4	0	2	5	/
O=[N+]([O-])c1cc([N+](=O)[O-])c2n[nH]c(-c3ccccc3)c2c1	-3	4	98*	2	-6	4	53*
CCOC(=O)c1ccccc1NC(=O)c1ccccc1N(C)S(C)(=O)=O	3	3	90*	-2	13	3	-3
Cc1ccn(CCC(=O)N2CCCC(CCC(=O)NCc3ccc(F)c(F)c3)C2)n1 (configuration not stated)	0	3	2	0	-14	7	/
CCn1c(SCC(=O)N2CCOCC2)nc2oc3c(Cl)cc(Cl)cc3c(=O)c2c1=O	1	4	72*	/	6	3	8
Cc1nc2ccc(Cl)cc2c(-c2ccccc2F)c1CC(=O)O	0	2	62*	2	-10	9	-13
Cc1ccc(C)c(N2CCN(C(=O)c3ccc(CSc4nc5ccncc5[nH]4)cc3)CC2)c1	-1	4	89*	-1	-16	2	?
